Consider eight compounds from ChEMBL document CHEMBL1131139, “Synthesis and antibacterial activity of ketolides (6-O-methyl-3-oxoerythromycin derivatives): a new class of antibacterials highly potent against macrolide-resistant and -susceptible respiratory pathogens” (1998).

≈ marks a conversion by molar mass, not a printed value.

Holding throughout (assay type): functional
In experiment [1] the test system is Staphylococcus aureus. The experiment can be described thus: In vitro inhibitory activity against Staphylococcus aureus (EryRc 011CB20). The gist of the method: (§1)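 Two-fold agar dilution on Mueller-Hinton agar (pH 7.4). Inoculum from overnight plate cultures suspended in Mueller-Hinton broth, adjusted to 10^9 CFU/mL, diluted 1:200 and spotted by multipoint inoculator at about 10^4 CFU/spot. Plates incubated 37 °C for 20 h. MIC taken as lowest concentration with no visible growth.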

In a further experiment the test system is Escherichia coli. The experiment is described as follows: In vitro inhibitory activity against Escherichia coli (250 UC5). A digest of the protocol:
as §1

The subject of a further experiment is Streptococcus pyogenes. The experiment is described as follows: In vitro inhibitory activity against Streptococcus pyogenes (02A1UC1). A digest of the protocol: as §1
In experiment [2] the test system is Streptococcus pneumoniae. The experiment can be described thus: In vitro inhibitory activity against Streptococcus pneumoniae (EryRi 030SJ5i). The gist of the method: as §1
Experiment [3] concerns Streptococcus pneumoniae. The experiment can be described thus: In vitro inhibitory activity against Streptococcus pneumoniae (EryRc 030SJ1). A digest of the protocol: as §1
Experiment [4] concerns Staphylococcus aureus. The experiment can be described thus: In vitro inhibitory activity against Staphylococcus aureus (011UC4). The gist of the method: as §1
Experiment [5] relates to Staphylococcus epidermidis. The experiment is described as follows: In vitro inhibitory activity against Staphylococcus epidermidis (EryRi 012GO11i). The gist of the method:
as §1

Experiment [6] concerns Staphylococcus aureus. The experiment can be described thus: In vitro inhibitory activity against Staphylococcus aureus (EryRi 011GO25i). The gist of the method: as §1
In experiment [7] the test system is Streptococcus pneumoniae. The experiment can be described thus: In vitro inhibitory activity against Streptococcus pneumoniae (032UC1). A digest of the protocol: as §1
Experiment [8] relates to Haemophilus influenzae. The experiment is described as follows: In vitro inhibitory activity against Haemophilus influenzae (351CB12). A digest of the protocol:
as §1

For experiment [9], the system named is Haemophilus influenzae. The experiment can be described thus: In vitro inhibitory activity against Haemophilus influenzae (351HT3). The gist of the method: as §1

As to `CC[C@H]1OC(=O)[C@H](C)C(=O)[C@H](C)[C@@H](O[C@@H]2O[C@H](C)C[C@H](N(C)C)[C@H]2O)[C@](C)(OC)C[C@@H](C)C(=O)[C@@H](C)[C@H]2N(NCCCc3ccnc4c(OC)cccc34)C(=O)O[C@]12C`, the MIC turned out to be 40 µg/mL (≈ 48.4 µM) against Staphylococcus aureus [1]; 40 µg/mL (≈ 48.4 µM) with Escherichia coli; 0.02 µg/mL (≈ 0.0242 µM) in the experiment with Streptococcus pyogenes; 0.15 µg/mL (≈ 0.181 µM) against Streptococcus pneumoniae [2]; 2.5 µg/mL (≈ 3.02 µM) with Streptococcus pneumoniae [3]; 0.04 µg/mL (≈ 0.0484 µM) in the experiment on Staphylococcus aureus [4]. Besides, the MIC in [5] is 0.15 µg/mL (≈ 0.181 µM); with Staphylococcus aureus [6] it was 0.15 µg/mL (≈ 0.181 µM); in the experiment on Streptococcus pneumoniae [7], 0.02 µg/mL (≈ 0.0242 µM); in the experiment with Haemophilus influenzae [8] it was 1.2 µg/mL (≈ 1.45 µM); in the experiment on Haemophilus influenzae [9], 0.6 µg/mL (≈ 0.725 µM).

For the compound `CC[C@H]1OC(=O)[C@H](C)C(=O)[C@H](C)[C@@H](O[C@@H]2O[C@H](C)C[C@H](N(C)C)[C@H]2O)[C@](C)(OC)C[C@@H](C)C(=O)[C@H](C)[C@H]2N(CCOCc3ccccc3)C(=O)O[C@]12C`, the MIC against Staphylococcus aureus [1] worked out at 40 µg/mL (≈ 53.6 µM); with Escherichia coli, 40 µg/mL (≈ 53.6 µM); against Streptococcus pyogenes, 0.02 µg/mL (≈ 0.0268 µM); in the experiment on Streptococcus pneumoniae [2], 0.3 µg/mL (≈ 0.402 µM); in the experiment on Streptococcus pneumoniae [3], 5 µg/mL (≈ 6.69 µM); in the experiment on Staphylococcus aureus [4] it was 0.04 µg/mL (≈ 0.0536 µM). Besides, the MIC in experiment [5] was 0.15 µg/mL (≈ 0.201 µM); in the experiment with Staphylococcus aureus [6], 0.08 µg/mL (≈ 0.107 µM); in the experiment with Streptococcus pneumoniae [7] it was 0.02 µg/mL (≈ 0.0268 µM); in the experiment on Haemophilus influenzae [8], 0.6 µg/mL (≈ 0.803 µM); in the experiment with Haemophilus influenzae [9] it was 1.2 µg/mL (≈ 1.61 µM).

With `CC[C@H]1OC(=O)[C@H](C)C(=O)[C@H](C)[C@@H](O[C@@H]2O[C@H](C)C[C@H](N(C)C)[C@H]2O)[C@](C)(OC)C[C@@H](C)/C(=N\OC2CCCN(CCCC3CCCCC3)C2)[C@H](C)[C@@H](O)[C@]1(C)O` (stereo partly drawn), the MIC against Staphylococcus aureus [1] was 40 µg/mL (≈ 49.4 µM); against Escherichia coli, 40 µg/mL (≈ 49.4 µM); against Streptococcus pyogenes it was 0.04 µg/mL (≈ 0.0494 µM); against Streptococcus pneumoniae [2], 0.15 µg/mL (≈ 0.185 µM); in the experiment with Streptococcus pneumoniae [3] it was 0.6 µg/mL (≈ 0.741 µM); against Staphylococcus aureus [4] it was 0.15 µg/mL (≈ 0.185 µM). Further, the MIC in [5] was 5 µg/mL (≈ 6.17 µM); against Staphylococcus aureus [6] it was 2.5 µg/mL (≈ 3.09 µM); with Streptococcus pneumoniae [7], 0.02 µg/mL (≈ 0.0247 µM); in the experiment with Haemophilus influenzae [8], 1.2 µg/mL (≈ 1.48 µM); in the experiment with Haemophilus influenzae [9], 5 µg/mL (≈ 6.17 µM).

With `CC[C@H]1OC(=O)[C@H](C)C(=O)[C@H](C)[C@@H](O[C@@H]2O[C@H](C)C[C@H](N(C)C)[C@H]2O)[C@](C)(OC)C[C@@H](C)C(=O)[C@H](C)[C@H]2N(CCCNc3ccccc3)C(=O)O[C@]12C`, the MIC worked out at 40 µg/mL (≈ 53.6 µM) in the experiment on Staphylococcus aureus [1]; 40 µg/mL (≈ 53.6 µM) in the experiment with Escherichia coli; 0.04 µg/mL (≈ 0.0536 µM) in the experiment with Streptococcus pyogenes; 0.6 µg/mL (≈ 0.804 µM) with Streptococcus pneumoniae [2]; 40 µg/mL (≈ 53.6 µM) with Streptococcus pneumoniae [3]; 0.08 µg/mL (≈ 0.107 µM) against Staphylococcus aureus [4]. For the same compound, the MIC in [5] worked out at 0.3 µg/mL (≈ 0.402 µM); against Staphylococcus aureus [6], 0.6 µg/mL (≈ 0.804 µM); with Streptococcus pneumoniae [7] it was 0.02 µg/mL (≈ 0.0268 µM); against Haemophilus influenzae [8] it was 1.2 µg/mL (≈ 1.61 µM); in the experiment with Haemophilus influenzae [9] it was 2.5 µg/mL (≈ 3.35 µM).

`CC[C@H]1OC(=O)[C@H](C)C(=O)[C@H](C)[C@@H](O[C@@H]2O[C@H](C)C[C@H](N(C)C)[C@H]2O)[C@](C)(OC)C[C@@H](C)C(=O)[C@H](C)[C@H]2N(CCCCc3ccnc4ccc(OC)cc34)C(=O)O[C@]12C`: the MIC is 40 µg/mL (≈ 48.4 µM) in the experiment with Staphylococcus aureus [1]; 40 µg/mL (≈ 48.4 µM) in the experiment with Escherichia coli; 0.02 µg/mL (≈ 0.0242 µM) with Streptococcus pyogenes; 0.02 µg/mL (≈ 0.0242 µM) in the experiment on Streptococcus pneumoniae [2]; 0.6 µg/mL (≈ 0.726 µM) with Streptococcus pneumoniae [3]; 0.08 µg/mL (≈ 0.0968 µM) in the experiment with Staphylococcus aureus [4]. Further, the MIC in experiment [5] came out at 0.04 µg/mL (≈ 0.0484 µM); with Staphylococcus aureus [6] it was 0.08 µg/mL (≈ 0.0968 µM); against Streptococcus pneumoniae [7], 0.02 µg/mL (≈ 0.0242 µM); with Haemophilus influenzae [8], 1.2 µg/mL (≈ 1.45 µM); in the experiment with Haemophilus influenzae [9] it was 1.2 µg/mL (≈ 1.45 µM).

Regarding `CC[C@H]1OC(=O)[C@H](C)C(=O)[C@H](C)[C@@H](O[C@@H]2O[C@H](C)C[C@H](N(C)C)[C@H]2O)[C@](C)(OC)C[C@@H](C)C(=O)[C@H](C)[C@@H](O)[C@]1(C)O`, the MIC was found to be 40 µg/mL (≈ 68.1 µM) with Staphylococcus aureus [1]; 40 µg/mL (≈ 68.1 µM) with Escherichia coli; 0.6 µg/mL (≈ 1.02 µM) against Streptococcus pyogenes; 40 µg/mL (≈ 68.1 µM) against Streptococcus pneumoniae [2]; 40 µg/mL (≈ 68.1 µM) with Streptococcus pneumoniae [3]; 0.3 µg/mL (≈ 0.51 µM) against Staphylococcus aureus [4]. In addition, the MIC in [5] is 5 µg/mL (≈ 8.51 µM); against Staphylococcus aureus [6], 40 µg/mL (≈ 68.1 µM); with Streptococcus pneumoniae [7], 0.15 µg/mL (≈ 0.255 µM); in the experiment with Haemophilus influenzae [8], 20 µg/mL (≈ 34 µM); in the experiment with Haemophilus influenzae [9] it was 20 µg/mL (≈ 34 µM).

As for `CC[C@H]1OC(=O)[C@H](C)C(=O)[C@H](C)[C@@H](O[C@@H]2O[C@H](C)C[C@H](N(C)C)[C@H]2O)[C@](C)(OC)C[C@@H](C)C(=O)[C@@H](C)[C@H]2NC(=O)O[C@@]21C`, the MIC in the experiment with Staphylococcus aureus [1] worked out at 40 µg/mL (≈ 65.3 µM); against Escherichia coli, 40 µg/mL (≈ 65.3 µM); in the experiment with Streptococcus pyogenes, 2.5 µg/mL (≈ 4.08 µM); in the experiment with Streptococcus pneumoniae [2], 40 µg/mL (≈ 65.3 µM); in the experiment with Streptococcus pneumoniae [3], 40 µg/mL (≈ 65.3 µM); in the experiment on Staphylococcus aureus [4], 5 µg/mL (≈ 8.16 µM). In addition, the MIC in experiment [5] turned out to be 40 µg/mL (≈ 65.3 µM); against Staphylococcus aureus [6] it was 40 µg/mL (≈ 65.3 µM); in the experiment with Streptococcus pneumoniae [7], 0.3 µg/mL (≈ 0.49 µM); in the experiment on Haemophilus influenzae [8], 20 µg/mL (≈ 32.6 µM); with Haemophilus influenzae [9] it was 20 µg/mL (≈ 32.6 µM).

Take `CCCCCCCCCCN1CCCC(O/N=C2\[C@H](C)C[C@@](C)(OC)[C@H](O[C@@H]3O[C@H](C)C[C@H](N(C)C)[C@H]3O)[C@@H](C)C(=O)[C@@H](C)C(=O)O[C@H](CC)[C@@](C)(O)[C@H](O)[C@H]2C)C1` (stereo partly drawn): the MIC was found to be 10 µg/mL (≈ 12.1 µM) in the experiment on Staphylococcus aureus [1]; 40 µg/mL (≈ 48.4 µM) against Escherichia coli; 0.08 µg/mL (≈ 0.0968 µM) against Streptococcus pyogenes; 0.3 µg/mL (≈ 0.363 µM) in the experiment on Streptococcus pneumoniae [2]; 1.2 µg/mL (≈ 1.45 µM) against Streptococcus pneumoniae [3]; 0.6 µg/mL (≈ 0.726 µM) with Staphylococcus aureus [4]. For the same compound, the MIC in [5] came to 0.6 µg/mL (≈ 0.726 µM); against Staphylococcus aureus [6] it was 0.6 µg/mL (≈ 0.726 µM); in the experiment on Streptococcus pneumoniae [7], 0.08 µg/mL (≈ 0.0968 µM); against Haemophilus influenzae [8], 5 µg/mL (≈ 6.05 µM); against Haemophilus influenzae [9] it was 20 µg/mL (≈ 24.2 µM).
